Rows were chosen to be rich in hits. Some 2% of all compounds tested hit in one or more screens of this group.
Dynein transport: blocks dynein driven cargo transport along microtubules | 3617.4 mouse cells, GR-EGFP nuclear translocation imaging; test concentration mostly 20 µM; stimulated with dexamethasone, 1 µM; active compounds read low | z-score, hits read low | 220,000 tested, 0.47% active | AID 1381;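 active = plate z-score of nuclear minus cytoplasmic receptor signal below a set negative limit, without overly bright fluorescence or cell loss, cut at about -3.5 in these data, passing the limit was not always enough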;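 also: z-score of nuclear minus cytoplasmic ring GR-EGFP intensity difference per well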
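Buffer or medium: Induction medium lacking tetracycline, stripped serum | Also added: Dexamethasone agonist, 1.0 µM final, for 30 min | Timing: 48 h induction, 1 h compound, 30 min dex at 37 °C | Detection: Formaldehyde fixation, Hoechst nuclear stain, 10x automated fluorescence imaging | Measure: Nuclear versus cytoplasmic GR-EGFP signal, averaged per well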
Insulin prom up: MIN6 insulin promoter up-regulation; 190,000 tested, 0.3% active; MIN6 insulin promoter-GFP reporter, high-content imaging; active compounds read high; z-score at 5 µM; AID 1625;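 active = z-score above 3 at 5 µM with at least 500 cells counted in the well; inconclusive = wells under 500 cells, flagged as cytotoxic or low count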
Autophagy mod: autophagy modulation, high-content screen | MEF GFP-LC3 puncta imaging; test concentration mostly 10 µM | calls only at 10 µM (by protocol) | 190,000 tested, 0.98% active;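 active = percentage of spot-positive cells more than 3 SD above its plate mean, without a fluorescence outlier flag or 80% toxicity; inconclusive = no clear call, values can overlap the other calls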;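 also: spot-positive cell cutoff set from DMSO-treated cells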
Insulin prom inh: TRM-6 insulin promoter activity inhibition | 130,000 tested, 0.9% active | AID 1273 | TRM-6 cells, insulin promoter-eGFP reporter, imaging; reporter expression induced with tamoxifen | inhibition, % at 2 µM;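 active = inhibition above the mean plus 3 SD, with well images judged a real hit on visual review, cut at about 60% in these data, passing the limit was not always enough; inconclusive = inhibition over the cutoff but images rejected on review; inactive = inhibition not above the cutoff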
Dynein confirm: dynein cargo transport inhibition, confirmation. shares compounds with Dynein transport. 3617.4 GR-EGFP nuclear translocation imaging, dexamethasone-induced. calls only at 20 µM. 1,000 tested, 69% active. AID 463116;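 active = inhibition of receptor movement into the nucleus at or above a set limit in both runs, with normal cell brightness and cell count; inconclusive = limit reached in only one run, brightness and count normal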;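 also: dexamethasone at 1 µM final in well for 30 min; nuclear minus cytoplasmic GR-EGFP mean intensity difference in channel 2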
The depositor's hits bear a star; i = inactive; u = inconclusive; x = not tested or not shown; + = active, no number.

SMILES | Dynein transport | Insulin prom up | Autophagy mod | Insulin prom inh | Dynein confirm
Cc1cccc(Cn2ncc(Cl)c(Cl)c2=O)c1 | -4.3* | -0.56 | i | x | +
COc1cccc(C(=O)N2CCN(C3CCN(Cc4ccccc4)CC3)CC2)c1OC | 1 | 0.21 | x | x | x
O=C(NCc1cccnc1)/C(=C/c1ccc(-c2ccc(Cl)cc2)o1)S(=O)(=O)c1ccccc1 | -5.34* | x | i | -21.7 | +
Cc1ccc(N2C(=N)/C(=C3/Nc4ccccc4S3)C(c3ccccc3)C2=O)cc1 (stereo not drawn) | -3.56* | -0.44 | + | x | +
CC(=O)/C=C1/C(=O)Nc2ccccc21 | -5.55* | 0 | i | 44.2 | +
C=C(CCC(=O)c1ccccc1)C(=O)c1ccccc1 | -3.78* | x | i | x | +
c1cncc(-c2nc(-c3ccco3)cs2)c1 | -4.54* | 1.49 | i | x | i
COc1ccc(-c2cc(-c3ccccc3)nc3ncnn23)cc1 | 0.195 | -0.98 | i | x | x
COC1=C(C)C(O)=C(C(=O)/C=C/c2ccccc2)C(=O)C1(C)C | -5.25* | x | x | x | +
Cc1cc2ccccn2c1C(=O)c1cccc([N+](=O)[O-])c1 | -0.18 | -0.38 | i | -100.0 | x
CC(Sc1nc(-c2ccccc2)nc2c1COC(C)(C)C2)C(=O)N1CCOCC1 (stereo not drawn) | -0.147 | -0.66 | i | -25.0 | x
O=C(N/N=C/c1ccc([N+](=O)[O-])o1)c1cc(-c2ccc(-c3ccccc3)cc2)nc2ccccc12 | 1.79 | -1.24 | i | x | x
O=C(C=C=Nc1ccccc1)C(=O)N=C=Cc1ccccc1 | -0.768 | -1.75 | x | x | x
O=c1nccc(SCc2ccc(Cl)cc2Cl)[nH]1 | 0.00379 | -0.84 | x | x | x
COc1ccc(-c2csc3ncnc(Cl)c23)cc1 | -4.09* | 0 | i | x | i
CC(C)Oc1cccc(C(=O)NC2=NCCS2)c1 | 0.393 | 0.51 | i | 50.0 | x
CCC(=O)Nc1ccc(C(=O)CSc2nc3ccc(C)cc3[nH]2)cc1 | -1.16 | -0.19 | i | 21.9 | x
CC(C)C(O)(C#CCN1CCCCCC1)c1ccccc1 (stereo not drawn) | 0.781 | -1 | i | 21.4 | x
CC(C)(C)C(=O)/C=c1\[nH]c(=O)/c(=C\c2ccc(F)cc2)s1 | -0.0489 | -0.47 | i | -25.0 | x
CCCCn1c(NC(=O)c2ccccc2)c(C#N)c2nc3ccccc3nc21 | 0.684 | 2.86 | i | x | x
COc1ccccc1N1CCN(CC(=O)Nc2ccc(CN3CCCCC3)cc2)CC1 | 0.944 | -0.44 | i | 21.4 | x
CCOC(=O)c1c(NC(=O)CCl)sc(CN(C)C)c1-c1ccccc1 | -5.2* | -1.59 | i | x | +
Cc1ccc(N2C(=O)C(F)(F)C2c2ccccc2)cc1 (stereo not drawn) | 0.668 | 1.18 | i | -7.1 | x
Cc1cc(C)c2c(=O)n(CC(=O)NC3CCCC3)sc2n1 | -4.21* | 0.12 | x | x | +
COc1cc(/C=C/C(=O)c2ccc(C)c([N+](=O)[O-])c2)cc(OC)c1O | -3.8* | -0.53 | i | x | u
SMILES | Dynein transport | Insulin prom up | Autophagy mod | Insulin prom inh | Dynein confirm
Cn1c(-c2ccccc2)c(C(=O)CCl)c2ccccc21 | -3.76* | -2.32 | i | x | +
O=C(OCn1ncc(Cl)c(Cl)c1=O)c1ccc(C(F)(F)F)cc1 | -3.05 | x | i | -35.7 | x
Nc1cccc2c1C(=O)N(C(=O)/C=C/c1ccc(F)cc1)C2=O | -4.67* | -0.15 | i | x | +
COc1ccc(NC(=O)CC2Sc3ncnn3C2=O)cc1 (stereo not drawn) | -4.05* | 1.37 | x | x | i
Cc1ccc(C(=O)CSc2nsc(C)c2C#N)cc1 | -0.703 | -0.26 | i | 0.0 | x
COCCCn1c(O)c(/C=C2\N=C(C#N)C(=Nc3ccc(C)cc3)O2)sc1=S | -6.43 | -0.1 | x | x | +
O=C(OCC(=O)N1CCCc2ccccc21)c1cncc(Br)c1 | -0.0958 | 0.86 | i | x | x
Cc1cccc(CCNC(=O)C2CCN(S(=O)(=O)c3c(C)noc3C)CC2)c1 | -0.426 | -0.66 | i | 23.3 | x
CCN1CCc2c(OCc3ccc(C)cc3)cccc2C1=O | 0.305 | -0.82 | i | -30.8 | x
COc1ccc(S(=O)(=O)Nc2ccc(O)c3ccccc23)cc1 | -3.7* | -1.36 | i | 15.2 | i
N#C/C(=C\c1cccc(O)c1)C(=O)Nc1ccc2c(c1)OCCO2 | -0.00801 | -0.57 | x | x | x
COc1ccc(OC)c(CCNC(=O)Cn2sc3nc(C)cc(C)c3c2=O)c1 | -4.13* | 0.84 | i | x | +
CCCCCCCOC(=O)C[N+](C)(C)CCOC1CC2CCC1(C)C2(C)C (stereo not drawn) | -4.55* | u | i | x | i
Cc1ccc(S(=O)(=O)CC(=O)c2cc(C)c(O)c(C)c2)cc1 | 0.839 | -0.07 | i | x | x
O=C(CCSc1ccccn1)c1ccccc1 | -3.96* | -0.61 | i | -22.2 | i
Cc1cc(-c2nnc(-c3ccccc3)c(-c3ccccc3)n2)c(C)o1 | -3.68* | -1.6 | i | 12.5 | i
COc1ccc(-n2c(C)cc(C(=O)CCl)c2C)cc1 | -3.84* | 0.11 | + | -18.5 | +
Cn1cc(Br)c(C(=O)Nc2sc3c(c2C(N)=O)CCC3)n1 | -0.685 | 1.38 | i | -23.3 | x
CCSc1nc2ccccc2n1C(=O)/C=C\c1ccc(OC)c(OC)c1 | -4.33* | -1.98 | i | x | +
C(=N\NC1=Nc2cccc3cccc1c23)/c1ccccn1 | -1.46 | -1.5 | i | -58.3 | x
CCCc1cc(-n2ccnc2)n2c(nc3ccccc32)c1C#N | -8.12 | 5.52* | i | -6.9 | i
CCN(CC)C(=O)CSc1nnc(-c2ccccn2)n1Cc1ccccc1 | -0.332 | -0.48 | x | x | x
CCOc1ccccc1NS(=O)(=O)c1cn(C)c(=O)n(C)c1=O | 2.6 | 0.04 | x | x | x
CCCCn1c(NCc2cccs2)nc2ccccc21 | 0.601 | -0.36 | i | x | x
COC(=O)[C@@]1(Cc2ccccc2)[C@@H]2C(=CC(=O)[C@H]2CC(=O)C(=O)N(C)C)CN1C(=O)c1ccccc1 | -5.16* | 0.74 | i | -10.0 | +
SMILES | Dynein transport | Insulin prom up | Autophagy mod | Insulin prom inh | Dynein confirm
CN(Cc1ccc(Cl)s1)C(=O)CCl | -5.66* | -0.02 | i | x | +
Cc1cc(C(=O)Cn2ncc(Cl)c(Cl)c2=O)c(C)n1CC(F)(F)F | -5.14* | -2.92 | i | x | +
CCOC(=O)CCc1c(C)n[nH]c1C | -0.316 | -0.64 | i | -26.7 | x
N#Cc1c(C(F)(F)F)cc(-c2ccccc2)nc1SCc1nc(N)nc(N2CCOCC2)n1 | -3.81 | x | + | -250.9 | +
CN(Cc1ccc(Cl)cc1)C(=O)CCl | -6.22* | x | i | x | +
CCOC(=O)c1sc(NC(=O)CSc2nc(C)cc(C)n2)c(C#N)c1C | -1.07 | 0.78 | i | -20.0 | x
O=C(NCC1CCCN(C(=O)NCc2ccccc2)C1)c1ccc2c(c1)OCO2 (stereo not drawn) | 0.867 | -0.5 | i | -19.1 | x
Clc1ccsc1-c1csc(-c2cccnc2)n1 | -0.961 | -0.3 | i | -12.5 | x
O=C(NCCCN1CCN(c2ccccc2F)CC1)Nc1ccc(F)cc1 | -0.537 | -0.91 | i | -78.6 | x

Source: PubChem
